Source: ChEMBL document CHEMBL1126115, “Synthesis of a homologous series of ketomethylene arginyl pseudodipeptides and application to low molecular weight hirudin-like thrombin inhibitors” (J Med Chem, 1992)
Starred links: 1 amine or outer side, 2 acyl side, 3 side chain; linkers in the order of their positions; H or OH if unused. Non-standard residues stand in square brackets, D forms with d. Residues, ends and D or L forms follow the SMILES beside them. X1 = NC(N)=NCCCC(N[*:1])C(=O)CCCCC(=O)[*:2]; X2 = O=C(C/C=C/CN[*:1])[*:2]

These molecules were tested against Prothrombin (Homo sapiens, UniProt P00734) (assay: Compound was evaluated for their ability to inhibit the alpha-thrombin-mediated hydrolysis of the fluorescent substrate Tos-Gly-Pro-Arg-Amc).
Method in brief: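 Human α-thrombin (30 pM) added to start the reaction, 25 °C, 0.1 M Tris-HCl pH 7.8 with 0.1 M NaCl and 0.1% PEG 6000. […] Initial rates of Amc fluorescence read at ex 383/em 455 nm, calibrated against free 7-amino-4-methylcoumarin. Ki obtained by nonlinear fit to a competitive inhibition equation.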

Point of comparison: `CC[C@H](C)[C@H](NC(=O)[C@@H]1CCCN1C(=O)[C@H](CCC(=O)O)NC(=O)[C@H](Cc1ccccc1)NC(=O)[C@H](CC(=O)O)NC(=O)C/C=C/CNC(=O)C/C=C/CNC(=O)CCCCC(=O)C(CCCN=C(N)N)NC(=O)[C@@H]1CCCN1C(=O)[C@H](Cc1ccccc1)NC(C)=O)C(=O)N1CCC[C@H]1C(=O)N[C@@H](CC(C)C)C(=O)O` (stereo partly drawn), Ki 3.5 nM. Against it:
- CC[C@H](C)[C@H](NC(=O)[C@@H]1CCCN1C(=O)[C@H](CCC(=O)O)NC(=O)C(Cc1ccccc1)NC(=O)[C@H](CC(=O)O)NC(=O)CNC(=O)[C@H](CC(=O)O)NC(=O)[C@H](CC(N)=O)NC(=O)[C@H](Cc1cnc[nH]1)NC(=O)[C@H](CO)NC(=O)[C@H](CCC(N)=O)NC(=O)[C@@H]1CCCN1C(=O)[C@H](CCCNC(=N)N)N(C)C(=O)[C@@H]1CCCN1C(=O)C(Cc1ccccc1)NC(C)=O)C(=O)N1CCC[C@H]1C(=O)N[C@@H](CC(C)C)C(=O)O (stereo in doubt) — within 1.5-fold, 2.8 nM
- CC[C@H](C)[C@H](NC(=O)[C@H](CCC(=O)O)NC(=O)[C@H](CCC(=O)O)NC(=O)[C@H](Cc1ccccc1)NC(=O)[C@H](CC(=O)O)NC(=O)CNC(=O)[C@H](CC(=O)O)NC(=O)[C@H](CC(N)=O)NC(=O)[C@H](Cc1c[nH]cn1)NC(=O)[C@H](CO)NC(=O)[C@H](CCC(N)=O)NC(=O)CC(=O)[C@H](CCCN=C(N)N)NC(=O)[C@@H]1CCCN1C(=O)[C@H](Cc1ccccc1)NC(C)=O)C(=O)N1CCC[C@H]1C(=O)N[C@@H](CCC(=O)O)C(=O)N[C@@H](CCC(=O)O)C(=O)N[C@@H](Cc1ccc(O)cc1)C(=O)N[C@@H](CC(C)C)C(=O)N[C@@H](CCC(N)=O)C(=O)O — within 1.5-fold, 3.8 nM
- CC[C@H](C)[C@H](NC(=O)[C@@H]1CCCN1C(=O)[C@H](CCC(=O)O)NC(=O)[C@H](Cc1ccccc1)NC(=O)[C@H](CC(=O)O)NC(=O)C/C=C/CNC(=O)CCCCC(=O)[C@H](CCCN=C(N)N)NC(=O)[C@@H]1CCCN1C(=O)[C@H](Cc1ccccc1)NC(C)=O)C(=O)N1CCC[C@H]1C(=O)N[C@@H](CC(C)C)C(=O)O (HELM PEPTIDE1{[ac].F.P.[NC(N)=NCCC[C@H](N[*:1])C(=O)CCCCC(=O)[*:2]].[O=C(C/C=C/CN[*:1])[*:2]].D.F.E.P.I.P.L}$$$$V2.0) — 86-fold higher, 300 nM
- CC[C@H](C)[C@H](NC(=O)[C@H](CCC(=O)O)NC(=O)[C@H](CCC(=O)O)NC(=O)[C@H](Cc1ccccc1)NC(=O)[C@H](CC(=O)O)NC(=O)CNC(=O)[C@H](CC(=O)O)NC(=O)[C@H](CC(N)=O)NC(=O)[C@H](Cc1c[nH]cn1)NC(=O)[C@H](CO)NC(=O)[C@H](CCC(N)=O)NC(=O)CCCCC(=O)[C@H](CCCN=C(N)N)NC(=O)[C@@H]1CCCN1C(=O)[C@H](Cc1ccccc1)NC(C)=O)C(=O)N1CCC[C@H]1C(=O)N[C@@H](CCC(=O)O)C(=O)N[C@@H](CCC(=O)O)C(=O)N[C@@H](Cc1ccc(O)cc1)C(=O)N[C@@H](CC(C)C)C(=O)N[C@@H](CCC(N)=O)C(=O)O — 25-fold lower, 0.14 nM
- CC[C@H](C)[C@H](NC(=O)[C@H](CCC(=O)O)NC(=O)[C@H](CCC(=O)O)NC(=O)[C@H](Cc1ccccc1)NC(=O)[C@H](CC(=O)O)NC(=O)CNC(=O)[C@H](CC(=O)O)NC(=O)[C@H](CC(N)=O)NC(=O)[C@H](Cc1c[nH]cn1)NC(=O)[C@H](CO)NC(=O)[C@H](CCC(N)=O)NC(=O)CCCC(=O)[C@H](CCCN=C(N)N)NC(=O)[C@@H]1CCCN1C(=O)[C@H](Cc1ccccc1)NC(C)=O)C(=O)N1CCC[C@H]1C(=O)N[C@@H](CCC(=O)O)C(=O)N[C@@H](CCC(=O)O)C(=O)N[C@@H](Cc1ccc(O)cc1)C(=O)N[C@@H](CC(C)C)C(=O)N[C@@H](CCC(N)=O)C(=O)O — 6.2-fold lower, 0.56 nM
- CC[C@H](C)[C@H](NC(=O)[C@@H]1CCCN1C(=O)[C@H](CCC(=O)O)NC(=O)[C@H](Cc1ccccc1)NC(=O)[C@H](CC(=O)O)NC(=O)C/C=C/CNC(=O)C/C=C/CNC(=O)C/C=C/CNC(=O)CCCCC(=O)C(CCCN=C(N)N)NC(=O)[C@@H]1CCCN1C(=O)[C@H](Cc1ccccc1)NC(C)=O)C(=O)N1CCC[C@H]1C(=O)N[C@@H](CC(C)C)C(=O)O (stereo partly drawn) (Ac-FP[X1][X2][X2][X2]DFEPIPL-OH) — within 1.5-fold, 3.2 nM

Each molecule was assayed on Rattus norvegicus (assay: Antithrombotic effect compared to recombinant hirudin in the rat rretiovenous shunt model after intravenous administration).
Format: functional
Method in brief: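 Urethane-anaesthetised rats on a temperature-controlled heating plate; right carotid artery and left jugular vein catheterised and joined by a 2-cm glass capillary (1 mm internal diameter) as thrombogenic surface. Compound or saline given intravenously 5 min before the shunt was opened. Patency followed by capillary temperature rise (thermocouple). ED15 is the dose giving a 15-min prolongation of shunt patency.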

`CC[C@H](C)[C@H](NC(=O)[C@@H]1CCCN1C(=O)[C@H](CCC(=O)O)NC(=O)[C@H](Cc1ccccc1)NC(=O)[C@H](CC(=O)O)NC(=O)C/C=C/CNC(=O)C/C=C/CNC(=O)CCCCC(=O)[C@H](CCCN=C(N)N)NC(=O)[C@@H]1CCCN1C(=O)[C@@H](Cc1ccccc1)NC(C)=O)C(=O)N1CCC[C@H]1C(=O)N[C@@H](CC(C)C)C(=O)O` showed an ED15 of 6.27 mg/kg.
